Reference: ChEMBL document CHEMBL4513216, “Probing the Open Global Health Chemical Diversity Library for Multistage-Active Starting Points for Next-Generation Antimalarials” (ACS Infect Dis, 2020)

Assay: Toxicity liver stage against HepG2, at 10uM
Assay type: cell-based
Design: test concentration 10 uM, cell line HepG2-A16-CD81EGFP
Conditions: human, HepG2-A16-CD81EGFP cells; read-out: INHIBITION
Outline: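 Uninfected HepG2-A16-CD81EGFP cells, 3 × 10^3 per well, 1536-well, plated on prespotted compound at 10 μM final, parasite-free screening media added to match infected plates; puromycin 10 μM positive, DMSO 0.5% negative; run in parallel with 48 h PbLuc assay at 37 °C, 5% CO2; viability by CellTiter-Glo luminescence, normalized to controls.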

Row | SMILES | cytotoxicity at 10 µM [%]
1 | CC(C)Cc1cc(CC2(NCc3ccccc3Cl)COC2)no1 | -7.55
2 | CC(C)(C)c1coc([C@@H]2COCCN2Cc2csnn2)n1 | 3.33
3 | Cc1cccnc1CNC[C@H]1Cn2cc(-c3ccccc3)nc2CO1 | -2.56
4 | Cc1cc(Cc2ccc(S(=O)(=O)N3CCCC3)cc2)c(=O)[nH]n1 | 6.47
5 | CCN(CC)CCSc1nnc(N2CCN(c3ccccc3)CC2)s1 | -21.9
6 | O=C([C@H]1CCCO1)N1CC[C@@H](O)[C@@H]1Cc1ccccc1 | 1.41
7 | c1ccc(O[C@@H]2CC[C@H]3[C@H]2OCCN3Cc2ccsc2)nc1 | 1.24
8 | Cc1oncc1C(=O)N1CC[C@H]2[C@H]1CCN2Cc1ccccn1 | 6.15
9 | CNc1nc2c(s1)C(c1ccccc1Cl)CC(=O)N2 (stereo not drawn) | 2.82
10 | Cc1c(C(=O)N2CCN(C)CC2)n(C)c2ccc(Cl)cc12 | -2.46
11 | COC(=O)c1ccc(OC)c(Cn2cc(Br)cn2)c1 | 3.05
12 | COC(=O)c1cc(C2CC2)nc2c(Cl)cnn12 | 14.7
13 | Cc1noc(C2CCN(C(=O)c3cccs3)CC2)n1 | -1.22
14 | COC(=O)CCn1ccc(=O)c2ccccc21 | -6.84
15 | Cc1cc(N(C)C)nc(C2COCCN2Cc2nccn2C)n1 (stereo not drawn) | -3.43
16 | CCC(=O)N1CCC(c2nc(N3CCCC3)ncc2S(C)(=O)=O)CC1 | 3.86
17 | COc1ccc(CN(C)CC2(O)CCNC2)cc1 (stereo not drawn) | -1.68
18 | COc1ccccc1CN1CCCC(Cc2nccnc2N)C1 (stereo not drawn) | -3.81
19 | CCC(=O)N1CCC(c2ncncc2C)CC1 | -11.5
20 | Cc1cc(CC2COCCN(CCc3ccccc3)C2)ncn1 (stereo not drawn) | 2.04
21 | c1ccc(N2CCN(Cc3cnc(C4CCCCO4)nc3)CC2)cc1 (stereo not drawn) | 0.59
22 | CN1CCCC(c2ccnc(C(=O)NC3CC3)c2)C1 (stereo not drawn) | -29.5
23 | CCCC(=O)N1CCCCC1c1nccc(C)n1 (stereo not drawn) | -21

Row | SMILES | cytotoxicity at 10 µM [%]
24 | NC(=O)C1(c2cnccn2)CCCN1Cc1ccc(F)c(F)c1 (stereo not drawn) | -14
25 | c1ccc(OCCN2CCC(c3nnc(-c4cccnc4)o3)CC2)cc1 | -27.9
26 | Cc1n[nH]cc1C(=O)N1CCCC(n2nnc3cc(F)ccc32)C1 (stereo not drawn) | -2.91
27 | CN1CC(=O)N(C2CCC2)Cc2c(NC3CCNCC3)ncnc21 | 8.77
28 | COc1cccc([S+]([O-])CC(=O)NCc2cc(F)cc(F)c2)c1 (stereo not drawn) | -0.491
29 | CC(NS(=O)(=O)CC1(C#N)CCCC1)c1cccc(-n2cccn2)c1 (stereo not drawn) | 3.15
30 | FC(F)(F)Oc1cccc(CNCc2ccc(-n3cncn3)nc2)c1 | 20.3
31 | CCCc1c(C(=O)N2CCN(c3nccc(OC)n3)CC2)cnn1C | 17.2
32 | O=C1CCCN1CCCN1CCCC(Cn2cncn2)C1 (stereo not drawn) | -1.82
33 | COCc1nc(C(=O)NS(=O)(=O)c2ccc(F)c(F)c2)cs1 | 7.97
34 | CC(C)(C)C(=O)NCCC(=O)NS(=O)(=O)c1cccnc1 | -3.15
35 | CCN(Cc1ccoc1)c1ncc(S(N)(=O)=O)s1 | 5.73
36 | CC(NC(=O)N1CCc2sccc2C1)c1nncn1C (stereo not drawn) | -8.6
37 | O=C(c1cc2c([nH]c1=O)CCC2)N1CCCC1c1ccc(F)cc1 (stereo not drawn) | -6.14
38 | O=C1c2ccccc2C(=O)N1CC(O)Cn1nc(-c2cccs2)oc1=O (stereo not drawn) | -14.5
39 | CN(Cc1ccncc1)C(=O)CCNS(=O)(=O)c1cccnc1 | 0.541
40 | Cc1cc(Br)oc1C(=O)N1CCN(CC(N)=O)CC1 | 0.658
41 | CC(=O)N1CCC(c2nc(Cc3ccccc3)no2)C1 (stereo not drawn) | 5.15
42 | CCCS(=O)(=O)NCC(C)(O)c1ccsc1 (stereo not drawn) | -1.7
43 | O=C(Nc1nnc(C(F)F)s1)N[C@H](CCO)c1ccccc1 | 1.88
44 | Cc1cc(C(=O)NC2(c3cccc(F)c3)CCOCC2)no1 | 1.42
45 | CCOc1cc(C)nc(N2CCN(C(=O)c3cc(Cl)c[nH]3)CC2)n1 | 6.81
46 | COc1ccc2c(c1)C(=O)N(C)C1(CCN(C(=O)OC(C)(C)C)CC1)N2 | 25.1

Row | SMILES | cytotoxicity at 10 µM [%]
47 | COc1cccc2c1N(Cc1nc3c(cnn3C)c(=O)[nH]1)CCC2 | -4.15
48 | CCN(CC)S(=O)(=O)N1CCCC1c1nnc2n1CCCCC2 (stereo not drawn) | -6.83
49 | Cc1noc(C)c1CNc1cccc(C(=O)N2CCCC(O)C2)c1 (stereo not drawn) | -6.08
50 | CS(=O)(=O)CCCN1CCOC2(CCc3ccccc32)C1 (stereo not drawn) | -5.14
51 | Cc1cc(=O)n(C)cc1NC(=O)NCc1cccc(F)c1 | -5.3
52 | OC(CN(Cc1ccccc1)Cc1cscn1)c1ccco1 (stereo not drawn) | 5.04
53 | CN(C(=O)COC1CCCC1)C1CCN(CC2CCOC2)CC1 (stereo not drawn) | -9.98
54 | NC(=O)CN1CCCC1c1ccccc1Br (stereo not drawn) | 4.01
55 | COc1ccnc(N(C)Cc2ccccc2O)n1 | 2.29
56 | Cc1ccsc1CNc1ccc(C(=O)N2CCNC(=O)C2)cn1 | 7.04
57 | Cc1noc(C)c1CN(C)Cc1nc(N)c2ccccc2n1 | 8.85
58 | COc1ccccc1C1(CNCc2cccc(C#N)c2)CCOCC1 | 6.37
59 | COCCCN(C)S(=O)(=O)c1ccc(C(F)(F)F)cc1C#N | -4.55
60 | CC(C)c1nnc2n1CCN(C(C)c1nnc(-c3cccs3)o1)C2 (stereo not drawn) | 7.8
61 | O=C(NCC1(Sc2ccccc2)CC1)c1c[nH]nn1 | -17.9
62 | O=C(c1ccc2c(c1)CCO2)N1CCN(c2ncccn2)CC1 | 8.92
63 | Cc1cccnc1CSCCCNS(C)(=O)=O | -15.1
64 | CCS(=O)(=O)CCN(C)Cc1cc(C)ccc1OC | -51.5
65 | O=C(c1ccc2c(c1)[nH]c(=O)n2C1CCCC1)N1CCC1 | -46.4
66 | Cn1cc(CCCN2CCN(C(=O)c3cccc(O)c3)CC2)cn1 | -46.1
67 | N#Cc1ccccc1CN(CC(N)=O)C1CCCC1 | 10.4
68 | CC(C)COC1CCN(S(=O)(=O)Cc2cccc(F)c2)CC1 | -2.11
69 | Cc1cc(CS(=O)(=O)c2ccccc2)no1 | 10.5

Row | SMILES | cytotoxicity at 10 µM [%]
70 | CC(O)(CNc1ccccn1)c1ccccc1 (stereo not drawn) | -44.3
71 | CCCS(=O)(=O)N1CCC(NC(=O)c2ccc(Cl)s2)CC1 | 22.4
72 | Cc1ccc(N2CCC(c3cc(Cc4ccccc4)n[nH]3)CC2)nn1 | 3.53
73 | COc1ccccc1CN1C(=O)O[C@@H]2CN(c3nc(C)cnc3C)C[C@@H]21 | 1.06
74 | COCCn1ccnc1C1CCCN(C(=O)CSc2nnc(C)o2)C1 (stereo not drawn) | -4.3
75 | C=C(C)COc1ccc(C(=O)NCCn2c(C)cc(C)nc2=O)cc1 | -4.83
76 | c1cncc(CN2CCCC(Nc3ncnc4c3CCNCC4)C2)c1 (stereo not drawn) | 4.42
77 | CS(=O)(=O)N1CC[C@]2(O)CCN(c3ccnc(N)n3)C[C@@H]2C1 | 21
78 | COCC(=O)N1CCC(C(=O)N(C)CCCc2nccn2C)CC1 | -1.81
79 | COc1cnc(N2CCN(C)CC2)nc1-c1ccnn1C | 0.868
80 | Cc1cnc(NCCCN2CCCCC2CO)nc1 (stereo not drawn) | -7.17
81 | Cc1ccsc1-c1nccn1CCN1CCCOC1=O | -4.68
82 | COCc1ncc(CN(Cc2ccco2)C(C)C(C)C)cn1 (stereo not drawn) | -0.0832
83 | O=C(NCc1cn2c(n1)SCC2)c1cn(CCN2CCCCC2)nn1 | -3.69
84 | O=c1[nH]nc(CNCc2ccc(OC34CCCN(CC3)C4)cc2)[nH]1 (stereo not drawn) | -2.83
85 | CN(CCO)Cc1nnc(C2CCN(C(=O)c3ccccc3)CC2)n1C | 1.93
86 | CN(C)c1nc2n(c(=O)n1)CCN2C(=O)Nc1ccccc1 | 4.73
87 | COc1nc2c(cc1C(=O)N1C[C@H](N)C[C@H]1C(=O)NC(C)C)CCC2 | -9.49
88 | CC(C(=O)NCc1ccc(N2CCNC(=O)C2)cc1)c1cccs1 (stereo not drawn) | -4.43
89 | Cc1cc(C(=O)N2CCCC2)ccc1NCc1nc(CC(C)C)no1 | -4.09
90 | O=C(NCCc1ccc(Cl)s1)NCc1nnc2n1CCCC2 | -2.45
91 | Cn1ccnc1CN1CCCN(C(=O)c2ccc3[nH]cnc3c2)CC1 | -0.565
92 | Cc1cnn(CC2CN(c3ccc(C#N)cn3)CCO2)c1 (stereo not drawn) | -1.26

Row | SMILES | cytotoxicity at 10 µM [%]
93 | O=C(CS(=O)(=O)Cc1cc(Cl)c2c(c1)OCO2)N1CCCC1 | -8.91
94 | N#Cc1ccc(CNCCn2cccn2)c(F)c1 | -4.22
95 | COCCOc1ccc(C(=O)N2CCCC(n3cncn3)C2)cn1 (stereo not drawn) | -11.7
96 | Cc1nc(C)c(CC(=O)Nc2nc(C)c(C)s2)c(=O)[nH]1 | -6.28
97 | Cc1noc(C)c1C(C)C(=O)N1CCCN(Cc2cscn2)CC1 (stereo not drawn) | -4.28
98 | Cc1cc(C)n(CC2CCCN2C(=O)c2ccc3ccccc3n2)n1 (stereo not drawn) | -2.53
99 | Cc1cc(C)n(CC2CCCN2C(=O)c2cccnc2N(C)C)n1 (stereo not drawn) | -3.56
100 | CCc1noc(C(C)N2CCN(Cc3nc(C)c(C)o3)CC2)n1 (stereo not drawn) | -1.71
101 | CC1CCCN(C(=O)CCc2cccnc2)C1 (stereo not drawn) | -3.4
102 | Cn1nccc1C1CCN(CC(O)c2cccc(F)c2)CC1 (stereo not drawn) | -11.8
103 | COCC(C)NC(=O)c1cc(Br)c2c(c1)OCCO2 (stereo not drawn) | 3.54
104 | CCc1ncncc1C(=O)N1CCOC(c2nc(C)n[nH]2)C1 (stereo not drawn) | 0.842
105 | Cc1nnc(CN2CCN(CC(O)c3cccc(F)c3)CC2)n1C (stereo not drawn) | -1.92
106 | Cc1nc(CN2CCOC(Cn3cncn3)C2)nc2ccccc12 (stereo not drawn) | -0.241
107 | Cc1nc2c(c(C)c1CC(=O)Nc1cccc(C#N)c1)c(=O)[nH]n2C | 3.99
108 | CN(C)c1ncc(-c2cncnc2)c(C2CNCCO2)n1 (stereo not drawn) | 1.69
109 | CN(C)CCN1CCOCC2(CCCN(C(=O)c3ccccc3)C2)C1 (stereo not drawn) | 5.31
110 | O=C(C[C@@H]1COC[C@H]2CN(C3CCCC3)C[C@@H]12)NCc1cccnc1 | 6.84
111 | c1ccc(CN2CCCC3(CCN(Cc4cccs4)C3)C2)nc1 (stereo not drawn) | -8.75
112 | CO[C@@H]1CCN(Cc2ccccn2)[C@@H]2CN(Cc3ccco3)C[C@@H]21 | 6.73
113 | O=c1[nH]c2cn(-c3cccc(F)c3)c(=O)n2n1Cc1ccccc1Cl | 4.9
